Sampled rows, rich in hits. Any-hit rate of the full collection: about 2.8%.
CAL PDZ FP-1: blocks peptide binding to the human CAL PDZ domain. hit rate 0.92% among 300,000. inhibition, % at 24.9 µM. Q9HD26. purified CAL PDZ, TMR-peptide fluorescence polarization, 1 h;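 active means mean inhibition of at least 30% with at least half of replicates also reaching 30%; inconclusive means no clear call, values can overlap the other calls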;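 further: 0% = DMSO neutral control and 100% = excess unlabeled competitor peptide PRC23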
SR-BI uptake up: SR-BI HDL lipid transfer activation; hit rate 0.096% among 320,000; activation, % at 12.5 µM; CHO ldlA[mSR-BI] cells, DiI-HDL uptake fluorescence, 3 h; 100 = double the neutral-control signal;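 active means mean replicate activation of at least 60% and every replicate at or above 60%; inconclusive means mean or all-replicate condition met, but not both; inactive means mean below 60% and not all replicates reaching 60%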;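 further: 0% = median plate neutral-control signal and 100% = twice that signal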
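material = CHO ldlA[mSR-BI] cells | medium = Ham's F12 with 0.5% BSA, HEPES 25 mM, pH 7.4 | reagent = fluorescent DiI-HDL, 10 µg/mL final | compound dosing = single-point compound dose | incubation = 3 h, 37 °C | measured by = bottom-read fluorescence, 550/595 nm | measure = HDL uptake via cellular fluorescence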
CAL PDZ FP-2: human CAL PDZ-peptide interaction inhibition; Q9HD26; purified CAL PDZ, TMR-peptide fluorescence polarization, 1 h; inhibition, % at 20 µM; hit rate 0.02% among 330,000; AID 504414;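 active means highest replicate inhibition of at least 40%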;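 further: plate controls were DMSO neutral control wells for no effect and unlabeled competitor peptide control wells for full effect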
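Test system: purified CerCALP PDZ construct; Compound dosing: one concentration, 20 µM compound; Also added: TMR-labelled reporter peptide T*-PRC34 bound in PDZ groove; Read-out: inhibition from polarization loss; Controls: unlabelled peptide and DMSO controls; Signal: FP readout, S and P plane fluorescence; Incubation: 1 h at RT.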
SR-BI HDL uptake: inhibitors of mouse SR-BI mediated HDL lipid uptake; ldlA[mSR-BI] CHO cells, DiI-HDL uptake fluorescence, 3 h; inhibition, % at 12.5 µM; hit rate 0.96% among 320,000; AID 488896;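 active means mean replicate inhibition of at least 70% and a set share of replicates each scoring 70 or more; inconclusive means meets just one of the two criteria; inactive means fails both criteria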;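 further: 0% = median of neutral control wells and 100% = median of positive control wells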
dFosB act-1: mouse delta FosB homodimer activation | activation, % at 25 µM | P13346 | purified delta FosB, TAMRA-CDK5 oligo fluorescence polarization; percent of positive-control signal above neutral wells | hit rate 0.99% among 340,000 | AID 493131;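 active means mean activation above about 17%, with every replicate also reaching it, limit read from the data, passing the limit was not always enough; inconclusive means only one of the two conditions met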
Target sequence (P13346 whole entry, looked up): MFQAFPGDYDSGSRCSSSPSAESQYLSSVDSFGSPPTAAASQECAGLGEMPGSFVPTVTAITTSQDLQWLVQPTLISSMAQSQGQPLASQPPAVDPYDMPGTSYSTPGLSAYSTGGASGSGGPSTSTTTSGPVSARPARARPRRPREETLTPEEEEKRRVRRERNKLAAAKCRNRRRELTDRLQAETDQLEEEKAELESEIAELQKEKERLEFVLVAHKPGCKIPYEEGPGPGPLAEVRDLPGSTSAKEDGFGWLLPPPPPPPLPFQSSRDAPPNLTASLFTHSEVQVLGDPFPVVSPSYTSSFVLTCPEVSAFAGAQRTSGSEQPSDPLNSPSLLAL
dFosB act-2: activators of mouse delta FosB homodimer DNA binding; 2,400 tested, under 10 active; shares compounds with dFosB act-1; purified delta FosB, TAMRA-CDK5 oligo fluorescence polarization; normalised: neutral wells 0, positive control 100; AID 588690; activation, % at 24.9 µM;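 active means highest replicate activation at or above 34% and every replicate reaching that threshold; inconclusive means meets only one of the two criteria; inactive means meets neither criterion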;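 further: higher polarization means more probe DNA bound by delta FosB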
Starred values were filed as active, the others as inactive; ? = inconclusive; / = not tested or not shown.

SMILES	CAL PDZ FP-1	SR-BI uptake up	CAL PDZ FP-2	SR-BI HDL uptake	dFosB act-1	dFosB act-2
CCOc1ccc(NC(=O)CSc2nc3ccccc3nc2N2CCOCC2)cc1	/	-17	-1	17	-9	/
Cc1c(-c2nc(N)nc(Nc3ccccc3)n2)oc2ccccc12	-4	-13	-2	13	52*	-1
NS(=O)(=O)c1cc(C(=O)OCC(=O)Nc2ccc(N3CCCCC3)cc2)ccc1Cl	1	/	-2	/	-2	/
CN(C)c1nc(N)nc(CSc2nc3cc(Cl)ccc3o2)n1	0	25	-3	-25	28*	6
Cc1c(CN2CCN(CC(C)C)C(CCO)C2)[nH]c2ccc(Cl)cc12 (stereo not drawn)	-2	-6	1	6	2	/
COC(=O)COc1ccc(/C=C2\SC(=O)N(CC(=O)Nc3ccccc3F)C2=O)cc1	/	15	-2	-15	33*	-2
O=C1c2ccccc2-c2onc3ccc(NCc4ccco4)c1c23	0	-70	12	70	-130	/
COc1ccc(/C=C(\NC(=O)c2ccccc2)C(=O)N/N=C/c2sccc2C)cc1	-1	-48	-5	48	11	/
COC(=O)c1ccc(OCC(=O)Nc2ccsc2C(=O)OC)cc1	-2	36	-2	-36	36*	2
O=[N+]([O-])c1ccc(OCCOc2ccccc2/C=N/n2cnnc2)cc1	-5	12	-3	-12	36*	5
COCCNC(=O)C(=O)NCCN1CCOCC1	-4	6	-1	-6	11	/
Cn1nnc(NC(=S)NC(=O)c2ccc(-c3ccc(Br)cc3)o2)n1	-1	18	1	-18	33*	1
COc1ccc(Cn2c(=N)c(C(=O)NC3CCCCC3)cc3c(=O)n4ccccc4nc32)cc1	2	-20	-3	20	34*	5
C#CCOc1nc(Nc2cccc([N+](=O)[O-])c2)nc(OCC#C)n1	-1	-57	-3	57	29*	2
COc1cc(/C=C2/SC(=S)N(C)C2=O)ccc1OC(=O)c1ccco1	-7	-4	-4	4	-3	/
O=C(CNC(=O)c1ccc(-c2ccccc2)cc1)Nc1ccc(S(=O)(=O)Nc2ncccn2)cc1	-2	/	-3	/	25*	4
O=C(COC(=O)c1ncc(Cl)c(Cl)c1Cl)Nc1ccc(Cl)cn1	-6	17	-2	-17	-12	/
CCCc1nnc(NC(=O)CSc2nnc(-c3ccco3)n2C)s1	-2	/	-1	/	0	/
CC(=O)c1cccc(NC(=O)Cc2coc3cc4c(cc23)CCC4)c1	-1	16	-3	-16	41*	3
CC(C)(C)N1[C@@H](CC(=O)O)c2cc(C(F)(F)F)ccc2S1(=O)=O	0	17	1	-17	5	/
COc1ccccc1NC(=O)Nc1nc2ccc(S(N)(=O)=O)cc2s1	-3	-59	-4	59	49*	-6
Cc1ccccc1CNc1ccc(C(CC(N)=O)NC(=O)c2ccccc2)cc1[N+](=O)[O-] (stereo not drawn)	-1	-24	1	24	28*	-1
Cc1c(/C=N/n2cnnc2)c2ccccc2n1CCOc1ccc(Cl)cc1	/	-22	-2	22	5	/
Cn1c(C(=O)N2CCN(Cc3ccc4c(c3)OCO4)CC2)cc2sccc21	/	18	-3	-18	1	/
CC(C)(C)OC(=O)CNC(=O)c1[nH]cnc1C(=O)Nc1ccc(CNC(=O)OC(C)(C)C)cc1	-3	-6	-1	6	-13	/
SMILES	CAL PDZ FP-1	SR-BI uptake up	CAL PDZ FP-2	SR-BI HDL uptake	dFosB act-1	dFosB act-2
O=C(Nc1cccc([N+](=O)[O-])c1)Nc1cnccn1	/	10	-1	-10	27*	-6
O=C(CSc1ccc(-c2ccc(-n3cccn3)cc2)nn1)Nc1ccccc1F	-2	23	-3	-23	25*	3
Cc1cc(C)c2c(n1)SCC(=O)N2CC(=O)Nc1cc(F)ccc1F	/	-8	-1	8	1	/
CCOC(=O)C(CCc1ccccn1)c1ccccc1 (stereo not drawn)	0	9	0	-9	-6	/
O=C(CN1CCc2ccccc21)NN1CC(=O)N(c2ccc(Cl)cc2)CC1=O	-4	-34	0	34	-6	/
O=C(CSc1nc(C2CC2)nc2ccccc12)Nc1ccccc1Cl	4	-17	0	17	31*	2
O=C(Nc1ccccc1Cl)Nc1ccnn1C1CCN(C(=O)CCN2CCCO2)CC1	-4	-10	-1	10	-2	/
COc1ccc(N(CC(=O)N2CCN(c3ccc(Cl)cc3)CC2)S(=O)(=O)c2c(C)n[nH]c2C)cc1	/	3	-1	-3	77*	0
CC(C)(C)c1ccc(/C=N/NC(=O)CN2CCS(=O)(=O)CC2)cc1	-5	34	1	-34	-2	/
O=C(NCc1ccc(F)cc1)NC(=O)c1ccc(Cl)cc1	-4	10	-3	-10	32*	5
Cc1csc(NC(=O)CSc2nc3sc(C)c(C)c3c(=O)[nH]2)n1	-2	-3	-3	3	0	/
Cn1ccc(C(=O)N/N=C/c2ccncc2)n1	3	8	-2	-8	-7	/
CC(OC(=O)c1ccc(NS(=O)(=O)c2ccc3[nH]c(=O)[nH]c3c2)cc1)C(=O)Nc1ccc(Cl)cc1 (stereo not drawn)	7	-22	-1	22	22*	7
Nc1nc(CN2CCc3ccccc3C2)nc(Nc2ccccc2)n1	-1	-7	-3	7	27*	8
COc1cc(/C=C/C(=O)OCC(=O)NCc2ccco2)ccc1OC(F)F	1	5	-3	-5	-10	/
O=C(Nc1ncccc1O)c1cccc(S(=O)(=O)NCc2ccccc2)c1	0	46	0	-46	1	/
CS(=O)(=O)c1ccc2nc(NC(=O)Nc3ccccc3F)sc2c1	18	3	0	-3	20*	0
COc1cccc(NC(=O)c2ccc(NC(=O)C(C)(C)C)cc2)c1	-6	-51	-1	51	-1	/
CC(C)(C)C(=O)Nc1sc(-c2ccccc2)cc1C(=O)O	-7	5	0	-5	-2	/
CCc1nnc2n1N=C(c1ccc(-c3cc(Cl)ccc3Cl)o1)CS2	1	-32	0	32	30*	-1
